Measurements taken from ChEMBL document CHEMBL1781950, “Synthesis of 4-(aminoalkyl) substituted 1,3-dioxanes as potent NMDA and σ receptor antagonists” (Eur J Med Chem, 2011).
Activity calls are given as the source filed them. The rule behind the calls is not given here.

Tested on: not listed separately
Test: Selectivity ratio of Ki for rat sigma 2 receptor to Ki for guinea pig sigma 1 receptor

Row | Compound | Ratio Ki
1 | c1ccc(CNCC[C@@H]2CCO[C@H](c3ccccc3)O2)cc1 (racemic) | 5
2 | CC[C@@]1(c2ccccc2)OCC[C@@H](CCNCc2ccccc2)O1 (relative stereo) | 33

Tested on: Mus musculus
Test: Analgesic activity against capsaicin-induced nocifensive behavior in mouse assessed as paw withdrawal latency to von Frey filament-induced pain at 0.25 mg/kg administered 30 mins before and measured 15 mins after capsaicin challenge
Assay type: functional
Outline: (§1)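 Capsaicin injected into mid-plantar surface of right hind paw of mice; test ligand given 30 min before capsaicin. Mechanical withdrawal latency to a 1 g von Frey filament read 15 min after capsaicin; effect expressed as % analgesia.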

Row | Compound | Activity [%]
3 | c1ccc(CNCC[C@@H]2CCO[C@H](c3ccccc3)O2)cc1 (racemic) | 70

Tested on: Mus musculus
Test: Analgesic activity against capsaicin-induced nocifensive behavior in mouse assessed as paw withdrawal latency to von Frey filament-induced pain at 0.5 mg/kg administered 30 mins before and measured 15 mins after capsaicin challenge
Assay type: functional
Outline: as §1

Row | Compound | Activity [%]
4 | c1ccc(CNCC[C@@H]2CCO[C@H](c3ccccc3)O2)cc1 (racemic) | 100

Tested on: Mus musculus
Test: Analgesic activity against capsaicin-induced nocifensive behavior in mouse assessed as paw withdrawal latency to von Frey filament-induced pain at 32 mg/kg administered 30 mins before and measured 15 mins after capsaicin challenge
Assay type: functional, organism-based
Set-up: dose 32 mg/kg
Outline: as §1

Row | Compound | Activity
5 | c1ccc(CNCC[C@@H]2CCO[C@H](c3ccccc3)O2)cc1 (racemic) | Active
6 | CC[C@@]1(c2ccccc2)OCC[C@@H](CCNCc2ccccc2)O1 (relative stereo) | inactive

Target: not listed separately
Test: Displacement of [3H]-(+)-MK801 from NMDA receptor PCP binding site in pig cortex membrane after 90 mins by liquid scintillation counting
Assay type: cell membranes, Sus scrofa
Outline: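 Pig brain cortex membranes (about 100 µg protein) incubated with 2 nM [3H]-(+)-MK-801 and at least 6 test concentrations in 5 mM Tris–acetate, 1 mM EDTA, pH 7.5, 90 min at 25 °C. Filtered on PEI-soaked GF/C filters. Non-specific binding with 10 µM (+)-MK-801. IC50 by nonlinear regression, triplicates; Ki mean ± SEM of three experiments.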

Row | Compound | Ki [µM]
7 | NCC[C@@H]1CCOC(c2ccccc2)(c2ccccc2)O1 | 2.35
8 | CNCC[C@@H]1CCOC(c2ccccc2)(c2ccccc2)O1 | 6.87
9 | CN(C)CC[C@@H]1CCOC(c2ccccc2)(c2ccccc2)O1 | > 10
10 | c1ccc(CNCC[C@@H]2CCOC(c3ccccc3)(c3ccccc3)O2)cc1 | > 10
11 | NCC[C@@H]1CCOC2(O1)C1CC3CC(C1)CC2C3 (some centres undefined) | > 10
12 | NCCC[C@@H]1CCOC(c2ccccc2)(c2ccccc2)O1 | > 10
13 | NCC[C@H]1COC(c2ccccc2)(c2ccccc2)O1 | 3.26
14 | CC[C@]1(c2ccccc2)OC[C@H](CCN)O1 | 0.069
15 | NC[C@@H]1CCOC(c2ccccc2)(c2ccccc2)O1 | 0.717
16 | CC[C@]1(c2ccccc2)OCC[C@@H](CN)O1 | 0.257
17 | NCC[C@@H]1CCO[C@H](c2ccccc2)O1 (racemic) | > 10
18 | CNCC[C@@H]1CCO[C@H](c2ccccc2)O1 (racemic) | > 10
19 | CN(C)CC[C@@H]1CCO[C@H](c2ccccc2)O1 (racemic) | > 10
20 | c1ccc(CNCC[C@@H]2CCO[C@H](c3ccccc3)O2)cc1 (racemic) | > 10
21 | CC[C@@]1(c2ccccc2)OCC[C@@H](CCN)O1 (relative stereo) | 0.024
22 | CC[C@@]1(c2ccccc2)OCC[C@@H](CCNC)O1 (relative stereo) | 0.154
23 | CC[C@@]1(c2ccccc2)OCC[C@@H](CCN(C)C)O1 (relative stereo) | 0.713
24 | CC[C@@]1(c2ccccc2)OCC[C@@H](CCNCc2ccccc2)O1 (relative stereo) | > 10
25 | NCCC[C@@H]1CCO[C@H](c2ccccc2)O1 (relative stereo) | > 10
26 | CNCCC[C@@H]1CCO[C@H](c2ccccc2)O1 (relative stereo) | > 10
27 | CN(C)CCC[C@@H]1CCO[C@H](c2ccccc2)O1 (relative stereo) | > 10
28 | c1ccc(CNCCC[C@@H]2CCO[C@H](c3ccccc3)O2)cc1 (relative stereo) | > 10
29 | CC[C@@]1(c2ccccc2)OCC[C@@H](CCCN)O1 (relative stereo) | 7.67
30 | CC[C@]1(c2ccccc2)OC[C@H]([C@@H]2CCCCN2)O1 [ETOXADROL] | 0.022
31 | c1ccc(C2(N3CCCCC3)CCCCC2)cc1 [PHENCYCLIDINE] | 0.028

Target: not listed separately
Test: Displacement of [3H]-(+)-MK801 from NMDA receptor PCP binding site
Outline: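 Pig brain cortex membranes (about 100 µg protein) incubated with test compound (at least 6 concentrations), 2 nM [3H]-(+)-MK-801 in 5 mM Tris–acetate, 1 mM EDTA, pH 7.5, 90 min at 25 °C. Filtered through polyethylenimine-soaked GF/C filters, counted by scintillation. Nonspecific binding with 10 µM (+)-MK-801. IC50 from nonlinear regression, converted to Ki. Triplicates, three independent experiments.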

Row | Compound | Ki [nM]
32 | c1ccc(C2(c3ccccc3)OC[C@H]([C@@H]3CCCCN3)O2)cc1 [DEXOXADROL] | 23
33 | CC[C@]1(c2ccccc2)OC[C@H]([C@@H]2CCCCN2)O1 [ETOXADROL] | 20

Target: not listed separately
Test: Displacement of [3H]-ditolylguanidine from sigma 2 receptor PCP binding site in rat liver membrane
Assay type: cell membranes
Outline: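 Non-specific binding with 10 µM unlabelled ditolylguanidine. Triplicates; IC50 from at least 6 concentrations by nonlinear regression; Ki mean ± SEM of three experiments.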

Row | Compound | Ki [µM]
34 | NCC[C@@H]1CCOC(c2ccccc2)(c2ccccc2)O1 | > 10
35 | CNCC[C@@H]1CCOC(c2ccccc2)(c2ccccc2)O1 | > 10
36 | CN(C)CC[C@@H]1CCOC(c2ccccc2)(c2ccccc2)O1 | > 10
37 | c1ccc(CNCC[C@@H]2CCOC(c3ccccc3)(c3ccccc3)O2)cc1 | 2.75
38 | NCC[C@@H]1CCOC2(O1)C1CC3CC(C1)CC2C3 (some centres undefined) | > 10
39 | NCCC[C@@H]1CCOC(c2ccccc2)(c2ccccc2)O1 | > 10
40 | NCC[C@@H]1CCO[C@H](c2ccccc2)O1 (racemic) | > 10
41 | CNCC[C@@H]1CCO[C@H](c2ccccc2)O1 (racemic) | > 10
42 | CN(C)CC[C@@H]1CCO[C@H](c2ccccc2)O1 (racemic) | 1.83
43 | c1ccc(CNCC[C@@H]2CCO[C@H](c3ccccc3)O2)cc1 (racemic) | 0.092
44 | CC[C@@]1(c2ccccc2)OCC[C@@H](CCN)O1 (relative stereo) | > 10
45 | CC[C@@]1(c2ccccc2)OCC[C@@H](CCNC)O1 (relative stereo) | > 10
46 | CC[C@@]1(c2ccccc2)OCC[C@@H](CCN(C)C)O1 (relative stereo) | > 10
47 | CC[C@@]1(c2ccccc2)OCC[C@@H](CCNCc2ccccc2)O1 (relative stereo) | 0.903
48 | NCCC[C@@H]1CCO[C@H](c2ccccc2)O1 (relative stereo) | 0.581
49 | CNCCC[C@@H]1CCO[C@H](c2ccccc2)O1 (relative stereo) | 6.32
50 | CN(C)CCC[C@@H]1CCO[C@H](c2ccccc2)O1 (relative stereo) | > 10
51 | c1ccc(CNCCC[C@@H]2CCO[C@H](c3ccccc3)O2)cc1 (relative stereo) | 3.89
52 | CC[C@@]1(c2ccccc2)OCC[C@@H](CCCN)O1 (relative stereo) | 0.542
53 | Cc1ccccc1NC(=N)Nc1ccccc1C [DITOLYLGUANIDINE] | 0.064

Target: Sigma non-opioid intracellular receptor 1 (Cavia porcellus, UniProt Q60492)
Test: Displacement of [3H]-(+)-pentazocine from sigma 1 receptor PCP binding site in guinea pig brain by liquid scintillation counting

Chain of Sigma non-opioid intracellular receptor 1 (Q60492 whole entry): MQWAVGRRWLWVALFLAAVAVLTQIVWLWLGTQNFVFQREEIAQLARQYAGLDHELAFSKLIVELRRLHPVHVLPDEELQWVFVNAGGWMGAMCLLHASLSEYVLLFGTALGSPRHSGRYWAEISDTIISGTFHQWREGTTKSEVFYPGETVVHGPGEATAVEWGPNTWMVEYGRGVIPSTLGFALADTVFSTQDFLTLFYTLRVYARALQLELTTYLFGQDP

Row | Compound | Ki [nM]
54 | NCC[C@@H]1CCOC(c2ccccc2)(c2ccccc2)O1 | > 10000
55 | CNCC[C@@H]1CCOC(c2ccccc2)(c2ccccc2)O1 | > 10000
56 | CN(C)CC[C@@H]1CCOC(c2ccccc2)(c2ccccc2)O1 | 660
57 | c1ccc(CNCC[C@@H]2CCOC(c3ccccc3)(c3ccccc3)O2)cc1 | 320
58 | NCC[C@@H]1CCOC2(O1)C1CC3CC(C1)CC2C3 (some centres undefined) | 1250
59 | NCCC[C@@H]1CCOC(c2ccccc2)(c2ccccc2)O1 | 175
60 | NCC[C@@H]1CCO[C@H](c2ccccc2)O1 (racemic) | 165
61 | CNCC[C@@H]1CCO[C@H](c2ccccc2)O1 (racemic) | 449
62 | CN(C)CC[C@@H]1CCO[C@H](c2ccccc2)O1 (racemic) | 1650
63 | c1ccc(CNCC[C@@H]2CCO[C@H](c3ccccc3)O2)cc1 (racemic) | 19
64 | CC[C@@]1(c2ccccc2)OCC[C@@H](CCN)O1 (relative stereo) | 955
65 | CC[C@@]1(c2ccccc2)OCC[C@@H](CCNC)O1 (relative stereo) | 856
66 | CC[C@@]1(c2ccccc2)OCC[C@@H](CCN(C)C)O1 (relative stereo) | 511
67 | CC[C@@]1(c2ccccc2)OCC[C@@H](CCNCc2ccccc2)O1 (relative stereo) | 27
68 | NCCC[C@@H]1CCO[C@H](c2ccccc2)O1 (relative stereo) | 167
69 | CNCCC[C@@H]1CCO[C@H](c2ccccc2)O1 (relative stereo) | 327
70 | CN(C)CCC[C@@H]1CCO[C@H](c2ccccc2)O1 (relative stereo) | 1220
71 | c1ccc(CNCCC[C@@H]2CCO[C@H](c3ccccc3)O2)cc1 (relative stereo) | 164
72 | CC[C@@]1(c2ccccc2)OCC[C@@H](CCCN)O1 (relative stereo) | 6450

Tested on: Mus musculus
Test: Analgesic activity against capsaicin-induced nocifensive behavior in mouse assessed as paw withdrawal latency to von Frey filament-induced pain at 1 mg/kg administered 30 mins before and measured 15 mins after capsaicin challenge
Assay type: functional
Outline: as §1

Row | Compound | Activity [%]
73 | c1ccc(CNCC[C@@H]2CCO[C@H](c3ccccc3)O2)cc1 (racemic) | 100

Tested on: Mus musculus
Test: Analgesic activity against capsaicin-induced nocifensive behavior in mouse assessed as paw withdrawal latency to von Frey filament-induced pain at 0.125 mg/kg administered 30 mins before and measured 15 mins after capsaicin challenge
Assay type: functional
Outline: as §1

Row | Compound | Activity [%]
74 | c1ccc(CNCC[C@@H]2CCO[C@H](c3ccccc3)O2)cc1 (racemic) | 10
